ChEMBL document CHEMBL2029325, “Fused piperidines as a novel class of potent and orally available transient receptor potential melastatin type 8 (TRPM8) antagonists” (J Med Chem, 2012)
pIC50: −log10 of the molar value. In brackets after ≈: the same amount, converted by molar mass. Activity calls are given as the source filed them. The rule behind the calls is not given here.

How the values were obtained:
[1] = target: Transient receptor potential cation channel subfamily M member 8 (Rattus norvegicus, UniProt Q8R455); experiment: Antagonist activity at rat TRPM8 expressed in CHO cells assessed as inhibition of icilin-induced Ca2+ influx incubated 2.5 mins prior icilin induction by flash luminometry; type: functional, cell-based
Chain of Transient receptor potential cation channel subfamily M member 8 (Q8R455 whole entry): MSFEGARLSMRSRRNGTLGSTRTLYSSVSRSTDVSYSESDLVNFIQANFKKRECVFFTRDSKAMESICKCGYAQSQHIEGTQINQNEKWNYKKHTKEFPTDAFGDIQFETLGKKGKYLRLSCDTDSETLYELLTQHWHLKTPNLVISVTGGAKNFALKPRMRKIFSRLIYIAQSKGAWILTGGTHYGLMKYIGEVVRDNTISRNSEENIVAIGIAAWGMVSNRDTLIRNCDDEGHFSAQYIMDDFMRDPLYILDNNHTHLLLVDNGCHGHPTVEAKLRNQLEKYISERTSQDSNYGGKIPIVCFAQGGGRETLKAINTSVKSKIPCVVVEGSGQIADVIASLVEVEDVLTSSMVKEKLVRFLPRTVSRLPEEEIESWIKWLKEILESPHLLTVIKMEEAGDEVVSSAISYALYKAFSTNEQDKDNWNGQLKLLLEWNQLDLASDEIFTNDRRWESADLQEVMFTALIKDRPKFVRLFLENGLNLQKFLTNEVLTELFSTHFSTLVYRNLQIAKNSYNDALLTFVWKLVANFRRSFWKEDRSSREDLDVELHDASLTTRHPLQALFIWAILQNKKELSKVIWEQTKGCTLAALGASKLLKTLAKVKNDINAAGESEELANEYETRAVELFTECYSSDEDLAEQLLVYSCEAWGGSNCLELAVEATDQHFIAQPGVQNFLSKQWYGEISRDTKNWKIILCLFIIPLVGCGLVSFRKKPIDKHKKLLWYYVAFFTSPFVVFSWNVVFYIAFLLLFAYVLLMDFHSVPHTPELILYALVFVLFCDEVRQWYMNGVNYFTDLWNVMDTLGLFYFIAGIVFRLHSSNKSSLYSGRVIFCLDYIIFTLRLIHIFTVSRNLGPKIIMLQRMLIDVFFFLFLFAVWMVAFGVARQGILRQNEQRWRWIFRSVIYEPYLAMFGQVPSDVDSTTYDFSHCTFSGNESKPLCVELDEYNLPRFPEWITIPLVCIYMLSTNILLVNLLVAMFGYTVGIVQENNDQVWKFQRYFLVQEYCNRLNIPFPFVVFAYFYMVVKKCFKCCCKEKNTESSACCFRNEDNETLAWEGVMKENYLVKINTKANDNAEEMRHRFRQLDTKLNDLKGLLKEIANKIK
In short: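 CHO cells stably expressing rat TRPM8 under a tetracycline-inducible T-REx system, co-transfected with aequorin. Seeded 24 h before assay; expression induced with 0.5 μg/mL tetracycline. Luminescence was read on a CCD-camera luminometer.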

[2] = Intrinsic clearance in CD1 rat liver microsomes at 1 uM after 30 mins; type: ADME, Microsome; settings: read-out: CLH
[3] = AUC (infinity) in Sprague-Dawley rat at 2 mg/kg, iv by LC-MS/MS analysis; type: ADME, organism-based; set-up: time infinity, dose 2 mg/kg, route intravenous; settings: plasma
In short: (§1)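 Fed male Sprague–Dawley rats, n = 3, given 2 mg/kg iv in DMSO. Measured by LC/MS/MS; noncompartmental analysis; mean(SD).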

[4] = Volume of distribution at steady state in Sprague-Dawley rat at 2 mg/kg, iv by LC-MS/MS analysis; type: ADME, organism-based; set-up: dose 2 mg/kg, route intravenous; settings: in vivo, read-out: Vdss; in short: as §1
[5] = AUC (infinity) in Sprague-Dawley rat at 10 mg/kg, po by LC-MS/MS analysis; type: ADME, organism-based; set-up: time infinity, dose 10 mg/kg, route oral; settings: plasma
In short: (§2)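 Fasted male Sprague–Dawley rats, n = 3, given 10 mg/kg by oral gavage as a suspension in 5% Tween 80/Oraplus. Plasma taken predose and at 0.25, 0.5, 1, 2, 4, 6, 8, 12 and 16 h. Measured by LC/MS/MS; noncompartmental analysis; mean(SD).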

[6] = Cmax in Sprague-Dawley rat at 10 mg/kg, po by LC-MS/MS analysis; type: ADME, organism-based; set-up: dose 10 mg/kg, route oral; settings: in vivo; in short: as §2
[7] = Oral bioavailability in Sprague-Dawley rat at 10 mg/kg by LC-MS/MS analysis; type: ADME, organism-based; settings: in vivo; in short: as §2
Rattus norvegicus [8] = experiment: Antinociceptive activity in po dosed Sprague-Dawley rat assessed as inhibition of icilin-induced wet-dog shakes administered 90 mins prior icilin challenge measured for 30 mins; type: functional, organism-based
In short: (§3)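 Male Sprague–Dawley rats (220–300 g, n = 5–13/treatment) were habituated 30 min to the room, then 20 min to an observation cylinder, kept out of sight of other rats. Compound or vehicle (5% Tween 80/Oraplus) given po 90 min before icilin (0.5 mg/kg ip in 100% PEG 400). Wet-dog shakes counted for 30 min afterwards.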

Rattus norvegicus [9] = experiment: Antinociceptive activity in Sprague-Dawley rat assessed as inhibition of icilin-induced wet-dog shakes at 3 mg/kg, po administered 90 mins prior icilin challenge measured for 30 mins; type: functional; in short: as §3
Rattus norvegicus [10] = experiment: Antinociceptive activity in Sprague-Dawley rat assessed as inhibition of icilin-induced wet-dog shakes at 30 mg/kg, po administered 90 mins prior icilin challenge measured for 30 mins; type: functional; in short: as §3
Plasma [11] = experiment: Plasma concentration in Sprague-Dawley rat at 30 mg/kg, po; type: ADME, organism-based; set-up: dose 30 mg/kg, route oral; settings: in vivo
In short: (§4)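 Male Sprague–Dawley rats (n = 8 per group) dosed po in 5% Tween 80/Oraplus 90 min before icilin challenge in the wet-dog-shake study. Plasma collected 2 h after oral dosing.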

Rattus norvegicus [12] = experiment: Antinociceptive activity in Sprague-Dawley rat assessed as inhibition of icilin-induced wet-dog shakes at 100 mg/kg, po administered 90 mins prior icilin challenge measured for 30 mins; type: functional, organism-based; set-up: dose 100 mg/kg; in short: as §3
Plasma [13] = experiment: Plasma concentration in Sprague-Dawley rat at 100 mg/kg, po; type: ADME, organism-based; set-up: dose 100 mg/kg, route oral; settings: in vivo; in short: as §4

| SMILES | pIC50 [1] | microsomal CLint at 1 µM [2] | further results |
| --- | --- | --- | --- |
| FC(F)(F)c1ccc(C2c3ccsc3CCN2Cc2ccccc2)cc1 (centres undefined) | < 4.70 | > 399 µL/min/mg |  |
| O=C(Nc1ccccc1)N1CCc2sccc2C1c1ccccc1C(F)(F)F (centres undefined) | 6.62 | > 399 µL/min/mg |  |
| O=C(Nc1ccc(Cl)cc1)N1CCc2sccc2C1c1ccc(C(F)(F)F)cc1 (centres undefined) | 5.79 | 162 µL/min/mg |  |
| O=C(Nc1ccc(F)cc1)N1CCc2occc2C1c1ccc(C(F)(F)F)cc1 (centres undefined) | 6.59 | 109 µL/min/mg |  |
| O=C(Nc1ccc(F)cc1)N1CCc2scnc2C1c1ccc(C(F)(F)F)cc1 (centres undefined) | 7.03 | 110 µL/min/mg |  |
| Cn1cnc2c1CCN(C(=O)Nc1ccc(F)cc1)C2c1ccc(C(F)(F)F)cc1 (centres undefined) | 6.59 | 36 µL/min/mg |  |
| O=C(Nc1ccccc1)N1CCc2sccc2C1C1CC1 (centres undefined) | 5.25 | > 399 µL/min/mg |  |
| FC(F)(F)c1ccc(C2NCCc3sccc32)cc1 (centres undefined) | < 4.70 | > 399 µL/min/mg |  |
| O=C(Nc1ccc(F)cc1)N1Cc2ccccc2C1c1ccc(C(F)(F)F)cc1 (centres undefined) | 6.47 | 64 µL/min/mg |  |
| O=C(c1cccc(F)c1)N1CCc2sccc2C1c1ccc(C(F)(F)F)cc1 (centres undefined) | < 4.70 | > 399 µL/min/mg |  |
| O=C(Nc1ccc(F)cc1)N1CCc2ccsc2C1c1ccc(C(F)(F)F)cc1 (centres undefined) | 6.82 | 206 µL/min/mg |  |
| O=C(NC1CC1)N1CCc2sccc2C1c1ccc(C(F)(F)F)cc1 (centres undefined) | 5.92 | > 399 µL/min/mg |  |
| O=C(Nc1ccccc1)N1CCc2sccc2C1c1ccc(F)cc1 (centres undefined) | 5.74 | > 399 µL/min/mg |  |
| O=C(Nc1ccc(F)cc1)N1CCc2ccoc2C1c1ccc(C(F)(F)F)cc1 (centres undefined) | 6.64 | 164 µL/min/mg |  |
| CC1c2ccsc2CCN1C(=O)Nc1ccccc1 (centres undefined) | 5.17 |  |  |
| O=C(c1ccccc1F)N1CCc2sccc2C1c1ccc(C(F)(F)F)cc1 (centres undefined) | 6.29 | > 399 µL/min/mg |  |
| O=C(Nc1ccccc1F)N1CCc2sccc2C1c1ccc(C(F)(F)F)cc1 (centres undefined) | 6.22 | 342 µL/min/mg |  |
| O=C(Nc1ccc(F)cc1)N1CCc2nc[nH]c2C1c1ccc(C(F)(F)F)cc1 (centres undefined) | 5.84 | 23 µL/min/mg |  |
| O=C(Nc1ccccc1)N1CCc2sccc2C1c1ccccc1 (centres undefined) | 5.77 | > 399 µL/min/mg |  |
| O=C(Nc1ccc(F)cc1)N1CCn2cccc2C1c1ccc(C(F)(F)F)cc1 (centres undefined) | 6.74 | 123 µL/min/mg |  |
| O=C(Nc1ccccc1)N1CCc2sccc2C1 | < 4.70 | 180 µL/min/mg |  |
| CCCC1c2ccsc2CCN1C(=O)Nc1ccc(Cl)cc1 (centres undefined) | 5.86 | > 399 µL/min/mg |  |
| CCCC1c2ccsc2CCN1C(=O)Nc1ccccc1 (centres undefined) | 6.53 | > 399 µL/min/mg |  |
| O=C(Nc1ccc(F)cc1)N1CCc2ccccc2[C@H]1c1ccc(C(F)(F)F)cc1 |  |  | AUC(0-inf) [3]: 0.763 µg·h/mL; Vd [4]: 15.3 L/kg; AUC(0-inf) [5]: 1.75 µg·h/mL; Cmax [6]: 0.265 µg/mL; bioavailability [7]: 57%; EC50 (Rattus norvegicus [8]): 0.209 mg/L (≈ 0.504 µM); inhibition (Rattus norvegicus [8]): Dose-dependent effect; inhibition in vivo at 3 mg/kg (Rattus norvegicus [9]): 30%; inhibition in vivo at 30 mg/kg (Rattus norvegicus [10]): > 80%; Cp (Plasma [11]): 0.46 µg/mL |

| SMILES | pIC50 [1] | microsomal CLint at 1 µM [2] | further results |
| --- | --- | --- | --- |
| O=C(Nc1ccc(F)cc1)N1CCc2cc(F)ccc2C1c1ccc(C(F)(F)F)cc1 (centres undefined) | 6.52 | 40 µL/min/mg |  |
| O=C(Nc1ccc(F)cc1)N1CCc2sccc2C1c1ccc(C(F)(F)F)cc1 (centres undefined) | 6.47 | 178 µL/min/mg |  |
| CC(C)CN1CCc2sccc2C1c1ccc(C(F)(F)F)cc1 (centres undefined) | < 4.70 |  |  |
| O=C(Nc1ccc(F)cc1)N1CCc2cccc(F)c2C1c1ccc(C(F)(F)F)cc1 (centres undefined) | 6.10 | 43 µL/min/mg |  |
| O=C(Nc1ccccc1)N1CCc2sccc2C1c1ccccc1F (centres undefined) | 5.64 | > 399 µL/min/mg |  |
| O=C(Nc1ccc(F)cc1)N1CCCCC1c1ccc(C(F)(F)F)cc1 (centres undefined) | 5.57 | 285 µL/min/mg |  |
| O=C(Cc1ccc(F)cc1)N1CCc2sccc2C1c1ccc(C(F)(F)F)cc1 (centres undefined) | 6.05 | > 399 µL/min/mg |  |
| O=C(Nc1ccccc1)N1CCc2sccc2C1c1cccc(F)c1 (centres undefined) | 5.88 | > 399 µL/min/mg |  |
| CC(C)C(=O)N1CCc2sccc2C1c1ccc(C(F)(F)F)cc1 (centres undefined) | 5.90 | > 399 µL/min/mg |  |
| O=C(N1CCOCC1)N1CCc2sccc2C1c1ccc(C(F)(F)F)cc1 (centres undefined) | < 4.70 | > 399 µL/min/mg |  |
| COc1ccc(NC(=O)N2CCc3sccc3C2c2ccc(C(F)(F)F)cc2)cc1 (centres undefined) | 5.63 | 203 µL/min/mg |  |
| O=C(Nc1ccc(F)cc1)N1CCc2ccc(F)cc2C1c1ccc(C(F)(F)F)cc1 (centres undefined) | 6.72 | 34 µL/min/mg |  |
| O=C(c1ccc(F)cc1)N1CCc2sccc2C1c1ccc(C(F)(F)F)cc1 (centres undefined) | < 4.70 | 248 µL/min/mg |  |
| O=C(Nc1ccccc1)N1CCc2sccc2C1c1ccc(C(F)(F)F)cc1 (centres undefined) | 6.54 | 211 µL/min/mg |  |
| O=C(Nc1ccccc1)N1CCc2sccc2C1c1cccc(C(F)(F)F)c1 (centres undefined) | 5.74 | > 399 µL/min/mg |  |
| O=C(Nc1ccc(F)cc1)N1CCCc2ccccc2C1c1ccc(C(F)(F)F)cc1 (centres undefined) | < 4.70 | 146 µL/min/mg |  |
| O=C(Nc1ccccc1)N1CCc2sccc2C1c1ccccc1Cl (centres undefined) | 6.85 | > 399 µL/min/mg |  |
| O=C(Nc1ccccc1)N1CCc2sccc2C1c1ccc(Cl)cc1 (centres undefined) | 6.25 | > 399 µL/min/mg |  |
| O=C(Nc1ccc(F)cc1)N1CCc2ccccc2[C@@H]1c1ccc(C(F)(F)F)cc1 |  |  | AUC(0-inf) [3]: 0.347 µg·h/mL; Vd [4]: 15.8 L/kg; inhibition (Rattus norvegicus [12]): inactive; Cp (Plasma [13]): 0.521 µg/mL |
| CC(C)NC(=O)N1CCc2sccc2C1c1ccc(C(F)(F)F)cc1 (centres undefined) | 6.26 | > 399 µL/min/mg |  |
| CC(C)N1CCc2sccc2C1c1ccc(C(F)(F)F)cc1 (centres undefined) | < 4.70 | < 14 µL/min/mg |  |
| O=C(Nc1cccc(F)c1)N1CCc2sccc2C1c1ccc(C(F)(F)F)cc1 (centres undefined) | 6.11 | 278 µL/min/mg |  |
| O=C(Nc1ccc(F)cc1)N1CCc2c(F)cccc2C1c1ccc(C(F)(F)F)cc1 (centres undefined) | 7.00 | 48 µL/min/mg |  |
| O=C(Nc1ccccc1)N1CCc2sccc2C1c1cccc(Cl)c1 (centres undefined) | 5.54 | > 399 µL/min/mg |  |
